Holding throughout (format): functional
One assay has as its system Bacillus subtilis. In words: Antimicrobial activity against Bacillus subtilis IFO 3007 at 200 ug/disc after 24 hrs. Particulars: IFO 3007, 24 h, read-out: IZ.
For assay [1], the system named is Rattus norvegicus. In words: Antiinflammatory effect on carrageenan-induced paw oedema Sprague-Dawley rat assessed as reduction of paw oedema at 60 mg/kg, ip. The settings on record: route intraperitoneal. Also on record: scale not given: the % may be the effect or the level left. Put shortly:
(§1)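 Rats in groups of five, acclimatised two days, given compound (20, 40, 60 mg/kg) or indomethacin (10 mg/kg) i.p. as suspension in 1 ml 0.5% aqueous carboxymethyl cellulose 1 h before 0.1 ml 1% carrageenin in saline into right hind plantar tissue; left paw got saline. Paw volume by water plethysmometer at 4 h; % protection vs vehicle control; mean ± S.E.M., Student's t test.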
On the technique in general: Carrageenan injected into the paw causes an acute inflammation.

The subject of assay [2] is Rattus norvegicus. In words: Antiinflammatory effect on carrageenan-induced paw oedema Sprague-Dawley rat assessed as reduction of paw oedema at 40 mg/kg, ip. On the set-up: scale not given: the % may be the effect or the level left. Particulars: route intraperitoneal. Put shortly: as §1
For assay [3], the system named is Rattus norvegicus. Kind of assay: Antiinflammatory effect on carrageenan-induced paw oedema Sprague-Dawley rat assessed as reduction of paw oedema at 20 mg/kg, ip. Also on record: scale not given: the % may be the effect or the level left. The settings on record: route intraperitoneal. Put shortly:
as §1

The subject of the next assay is Pseudomonas aeruginosa. Kind of assay: Antimicrobial activity against Pseudomonas aeruginosa IFO 3448 at 200 ug/disc. The settings on record: read-out: IZ.
For the next assay, the system named is Escherichia coli. Kind of assay: Antimicrobial activity against Escherichia coli IFO 3301 at 200 ug/disc after 24 hrs. The settings on record: IFO 3301, 24 h, read-out: IZ.
Another assay relates to Staphylococcus aureus. Kind of assay: Antimicrobial activity against Staphylococcus aureus IFO 3060 at 200 ug/disc after 24 hrs. The settings on record: IFO 3060, 24 h, read-out: IZ.
The next assay deals with Candida albicans. In words: Antimicrobial activity against Candida albicans IFO 0583 at 200 ug/disc after 48 hrs. The settings on record: IFO 0583, 48 h, read-out: IZ.

For the compound `O=[N+]([O-])c1ccc(-c2nnc(C34CC5CC(CC(C5)C3)C4)o2)c(Cl)c1`, the zone of inhibition at 200 µg/disc in the assay with Bacillus subtilis was 14 mm; in the assay on Pseudomonas aeruginosa, 10 mm; in the assay on Escherichia coli it was 10 mm; in the assay with Staphylococcus aureus, less than 10 mm; in the assay on Candida albicans, less than 10 mm. The Activity in the assay with Rattus norvegicus [1] was found to be 19.34%; in the assay on Rattus norvegicus [2], 21.65%; in the assay with Rattus norvegicus [3], 19.69%.

On to `c1ccc(-c2nnc(NC34CC5CC(CC(C5)C3)C4)s2)cc1`, for which the zone of inhibition at 200 µg/disc in the assay on Bacillus subtilis was less than 10 mm; in the assay on Pseudomonas aeruginosa it was less than 10 mm; in the assay with Escherichia coli, 12 mm; in the assay with Staphylococcus aureus, less than 10 mm; in the assay with Candida albicans it was less than 10 mm. Also, the Activity in the assay with Rattus norvegicus [1] stood at 33.53%; in the assay with Rattus norvegicus [2], 34.05%; in the assay on Rattus norvegicus [3], 19.69%.

Take `Brc1ccc(-c2nnc(NC34CC5CC(CC(C5)C3)C4)s2)cc1`: the zone of inhibition at 200 µg/disc in the assay with Bacillus subtilis, in the assay on Pseudomonas aeruginosa, with Escherichia coli, with Staphylococcus aureus and in the assay on Candida albicans was less than 10 mm throughout. In addition, the Activity in the assay with Rattus norvegicus [1] is given as 14.16%; in the assay with Rattus norvegicus [2] it was 13.38%; in the assay on Rattus norvegicus [3], 12.51%.

For the compound `c1csc(-c2nnc(NC34CC5CC(CC(C5)C3)C4)s2)c1`, the zone of inhibition at 200 µg/disc with Bacillus subtilis was 10 mm; with Pseudomonas aeruginosa it was less than 10 mm; with Escherichia coli it was less than 10 mm; in the assay with Staphylococcus aureus, less than 10 mm; in the assay with Candida albicans it was less than 10 mm. For the same compound, the Activity is 37.52% with Rattus norvegicus [1], 28.62% in the assay with Rattus norvegicus [2] and 15.43% in the assay with Rattus norvegicus [3].

Regarding `O=C(NNC(=S)NC12CC3CC(CC(C3)C1)C2)c1ccc(F)cc1`, the zone of inhibition at 200 µg/disc is 13 mm with Bacillus subtilis; less than 10 mm in the assay on Pseudomonas aeruginosa; less than 10 mm in the assay with Escherichia coli; less than 10 mm in the assay with Staphylococcus aureus; less than 10 mm in the assay with Candida albicans.

In the case of `O=C(NNC(=S)NC12CC3CC(CC(C3)C1)C2)c1ccc(Cl)cc1`, the zone of inhibition at 200 µg/disc in the assay with Bacillus subtilis was 13 mm; in the assay on Pseudomonas aeruginosa, less than 10 mm; in the assay on Escherichia coli it was less than 10 mm; with Staphylococcus aureus, less than 10 mm; with Candida albicans, less than 10 mm. Moreover, in the assay on Rattus norvegicus [3], the Activity came to 9.11%.

In the case of `O=C(NNC(=S)NC12CC3CC(CC(C3)C1)C2)c1ccc(Br)cc1`, the zone of inhibition at 200 µg/disc is 10 mm in the assay with Bacillus subtilis; less than 10 mm in the assay with Pseudomonas aeruginosa; less than 10 mm in the assay with Escherichia coli; less than 10 mm in the assay with Staphylococcus aureus; less than 10 mm in the assay on Candida albicans. Moreover, in the assay with Rattus norvegicus [2], the Activity was 2.34%.

In the case of `c1ccc(-c2nnc(C34CC5CC(CC(C5)C3)C4)o2)cc1`, the zone of inhibition at 200 µg/disc with Bacillus subtilis, in the assay on Pseudomonas aeruginosa, with Escherichia coli, with Staphylococcus aureus and in the assay on Candida albicans was less than 10 mm throughout. Moreover, the Activity with Rattus norvegicus [1] is reported as 34.5%; in the assay on Rattus norvegicus [2], 31.28%; in the assay with Rattus norvegicus [3], 23.16%.

On to `C1C2CC3CC1CC(c1nnc(C45CC6CC(CC(C6)C4)C5)o1)(C2)C3`, for which the zone of inhibition at 200 µg/disc with Bacillus subtilis was less than 10 mm; in the assay with Pseudomonas aeruginosa it was less than 10 mm; with Escherichia coli, less than 10 mm; with Staphylococcus aureus it was less than 10 mm; with Candida albicans, 10 mm. Moreover, the Activity in the assay with Rattus norvegicus [1] was determined as 71.52%; with Rattus norvegicus [2], 68.97%; in the assay on Rattus norvegicus [3], 44.27%.

The record behind these values is ChEMBL document CHEMBL1142888, “Synthesis, antimicrobial, and anti-inflammatory activities of novel 2-(1-adamantyl)-5-substituted-1,3,4-oxadiazoles and 2-(1-adamantylamino)-5-substituted-1,3,4-thiadiazoles” (2007).
